In PubChem BioAssay:
Inconclusive results are not listed. Calls of active or inactive are those of the source.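 The calls were made as follows, unless noted: active = RAM network inhibition above 8.4% in each of two replicates, 3 SD over the compound average; inconclusive = above 8.4% inhibition in only one replicate; inactive = 8.4% inhibition or less in each replicate.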

What was measured:
[1] = S. cerevisiae growth inhibition in permissive medium (OD615), pilot counter-assay for S. cerevisiae lifespan shortening project, permissive growth control (AID 705;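 active = growth inhibition above 25% in both replicates, a cutoff set 3 SD above the mean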); conditions: OD615, 24 h, at 10 µM, active compounds read high
In short: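 assay system = Saccharomyces cerevisiae strain carrying genetically modified DeaD replicative-lifespan system | medium = SC raffinose/galactose permissive medium | dosing = 10 µM single dose, 0.25% DMSO | schedule = 24 h compound exposure at 30 °C after 4 h pre-growth | measured by = OD at 615 nm | read-out basis = growth inhibition from lowered OD615 after 24 h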

[2] = S. cerevisiae growth inhibition in restrictive medium, OD615, pilot screen, restrictive growth control, yeast lifespan reduction project (AID 706;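 active = growth inhibition above a set limit, 3 SD over mean compound inhibition, in both replicates, cut at about 43% in these data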;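 also: modified DeaD lifespan yeast strain shifted to restrictive glucose medium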); conditions: OD615, 48 h, at 10 µM, active compounds read high
In short: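 Buffer or medium: CSMM-D glucose medium. Material: genetically modified Saccharomyces cerevisiae, DeaD replicative lifespan assay strain. Times: 48 h compound exposure at 30 °C. Measured by: optical density at 615 nm.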

[3] = doxorubicin toxicity protection in MRP-1 cells – H69AR cells, CellTiter-Glo, duplicate, MRP-1 activator project, pilot screen (AID 807;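 active = viability increase at or above a cutoff of the median across tested compounds plus 3 SD, cut at about 8.5% in these data, passing the limit was not always enough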;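 also: compound pretreatment 18-22 h then 72 h combined with doxorubicin; 0% = doxorubicin alone and 100% = vehicle without doxorubicin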); conditions: H69AR viability with doxorubicin, CellTiter-Glo luminescence; at 10 µM; active compounds read high
[4] = viability of HCT116 without oncogenic beta-catenin – human colon tumor cells, pilot screen (AID 823;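 active = cell viability at or below a set limit in both duplicate runs, the limit being the all-compound median minus 4 SD, cut at about 23% in these data, passing the limit was not always enough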;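 also: 0% = wells killed by 20 µM Hyamine and 100% = untreated DMSO cell wells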); conditions: HCT116 beta-catenin knockout viability, CellTiter-Glo, 60 h; at 10 µM; active compounds read low
[5] = viability of PTEN-null HCT116 cells – cell-based, HCT116 clonal line, CellTiter-Glo, pilot screen (AID 824;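 active = viability at or below 27.92% in each of two runs, the all-compound median minus 4 SD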;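 also: 0% = 20 µM Hyamine control and 100% = vehicle cell control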); conditions: HCT116 PTEN-deleted viability, 60 h, at 10 µM, active compounds read low
[6] = RAM pathway blockade in budding yeast – dse1pr::URA3 reporter, 5-FOA selection, pilot screen (AID 869;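 active = inhibition over a set limit, the all-compound mean plus 3 SD, in both replicate runs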;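 also: 0% = DMSO wells with no growth and 100% = 10 µM 1-NA-PP1 with full growth; RAM network block rescues cells from 5-FOA so hits raise OD615 growth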); conditions: S. cerevisiae dse1pr::URA3 5-FOA growth, OD615, 2 d; at 10 µM; active compounds read high; strain carries analog-sensitive mutant Cbk1 kinase
[7] = RAM signaling pathway blockade in yeast – S. cerevisiae, Pdr1DBD-CYC8 efflux-inhibited sensitized strain, primary screen (AID 1298);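 also: 0% = DMSO untreated cells without growth and 100% = 10 µM 1-NA-PP1 full growth; higher means more yeast growth rescued from 5-FOA killing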; conditions: S. cerevisiae cbk1-as DSE1-URA3 strain, 5-FOA growth OD615, 2 d; at 50 µM; active compounds read high

Cc1cc2ccccc2n1CCNC(=O)C(C)(C)C
inactive: growth inhibition [1] 3.07% | growth inhibition [2] 7.19% | viability increase [3] -0.5% | viability [4] 96.6% | viability [5] 103% | inhibition [6] 1.72% | RAM network inhibition [7] -1.8%

COCCn1c(SCC(=O)Nc2ccccc2)nc2c1c(=O)[nH]c(=O)n2C
inactive: growth inhibition [1] 1.17% | growth inhibition [2] -4.34% | viability increase [3] 1.21% | viability [4] 102% | viability [5] 95.5% | inhibition [6] 1.67% | RAM network inhibition [7] 1.25%

CCN(CCCNC(=O)CN1C(=O)COc2ccccc21)c1ccccc1
inactive: growth inhibition [1] 0.42% | growth inhibition [2] -11.2% | viability increase [3] 1.23% | viability [4] 95.9% | viability [5] 88.3% | inhibition [6] 1.61% | RAM network inhibition [7] 3.49%

O=C(NCCCN1CCC(Cc2ccccc2)CC1)C1CCC(=O)N1C1CCCC1 (configuration not stated)
inactive: growth inhibition [1] 0.095% | growth inhibition [2] 10.8% | viability increase [3] -0.92% | viability [4] 79.7% | viability [5] 96.9% | inhibition [6] 0.3% | RAM network inhibition [7] 1.85%

CCOc1ccc(-c2nc(C#N)c(N3CCN(Cc4ccccc4)CC3)o2)cc1
inactive: growth inhibition [1] -4.62% | growth inhibition [2] 8.5% | viability increase [3] -0.05% | viability [4] 78.6% | viability [5] 87.2% | inhibition [6] -0.36% | RAM network inhibition [7] 3.33%

COC(=O)c1ccccc1NS(=O)(=O)c1cn(C)c(=O)n(C)c1=O
inactive: growth inhibition [1] -1.82% | growth inhibition [2] -6.46% | viability increase [3] -1.59% | viability [4] 101% | viability [5] 92.6% | inhibition [6] 0.585% | RAM network inhibition [7] 1.2%

COc1ccc(N2CCN(CCCNS(=O)(=O)c3ccc4c(c3)oc(=O)n4C)CC2)cc1
inactive: growth inhibition [1] -8.8% | growth inhibition [2] 2.4% | viability increase [3] 0.06% | viability [4] 94.3% | viability [5] 97.4% | inhibition [6] 1.25% | RAM network inhibition [7] 6.05%

O=C1c2ccccc2C(O)N1c1ccc(Cl)cc1 (configuration not stated)
inactive: growth inhibition [1] -8.19% | growth inhibition [2] -7.83% | viability increase [3] -0.07% | viability [4] 93.4% | viability [5] 95.5% | inhibition [6] 0.58% | RAM network inhibition [7] 1.49%

CCOc1ccc2ccccc2c1C(=O)Nc1cc(=O)n(C)c(=O)n1C
inactive: growth inhibition [1] -8.05% | growth inhibition [2] -21.5% | viability increase [3] 0.11% | viability [4] 107% | viability [5] 94.4% | inhibition [6] 1.17% | RAM network inhibition [7] -1.04%

Cc1ccc(C)c(N(C)S(=O)(=O)c2cccc3nsnc23)c1
inactive: growth inhibition [1] -6.8% | growth inhibition [2] -6.89% | viability increase [3] -3.51% | viability [4] 79.5% | viability [5] 75.5% | inhibition [6] 0.92% | RAM network inhibition [7] 7.63%

O=C(NCCc1csc(-c2cccnc2)n1)c1ccc(Br)o1
inactive: growth inhibition [1] 1.56% | growth inhibition [2] 10.1% | viability increase [3] -2.6% | viability [4] 107% | viability [5] 97.3% | inhibition [6] 0% | RAM network inhibition [7] 2.18%

COc1ccccc1C1C(C(N)=O)=C(C)Nc2nc(-c3ccccc3Cl)nn21 (configuration not stated)
inactive: growth inhibition [1] -4.68% | growth inhibition [2] -4.21% | viability increase [3] -2.13% | viability [4] 92.9% | viability [5] 95.8% | inhibition [6] 0.48% | RAM network inhibition [7] -2.19%

Cc1nc2ccccc2c(=O)n1NC(=O)c1c(O)c2ccccc2n(C)c1=O
inactive: growth inhibition [1] -5.41% | growth inhibition [2] 7.71% | viability increase [3] -2.45% | viability [4] 100% | viability [5] 99% | inhibition [6] 0.995% | RAM network inhibition [7] 0.88%

Cc1nnc(SCCn2c(N3CCN(c4ccccc4)CC3)nc3c2c(=O)n(C)c(=O)n3C)s1
inactive: growth inhibition [1] -8.87% | growth inhibition [2] -18.3% | viability increase [3] -1.99% | viability [4] 104% | viability [5] 102% | inhibition [6] 1.23% | RAM network inhibition [7] 2.19%

CCOC(=O)CNC(=O)CSc1nnc(Cn2c(=O)sc3ccccc32)n1C
inactive: growth inhibition [1] -6.96% | growth inhibition [2] 6.85% | viability increase [3] -1.45% | viability [4] 108% | viability [5] 98% | inhibition [6] 0.83% | RAM network inhibition [7] 3.34%

COc1ccc(Nc2ncnc3c2oc2ccccc23)cc1
inactive: growth inhibition [1] -9.29% | growth inhibition [2] 16.5% | viability increase [3] -2.52% | viability [4] 92.5% | viability [5] 92% | inhibition [6] -0.035% | RAM network inhibition [7] 4.44%

COCCCNC(=O)Cn1cc2c(n1)CCCCC2
inactive: growth inhibition [1] 3.39% | growth inhibition [2] -2.59% | viability increase [3] 0.05% | viability [4] 104% | viability [5] 106% | inhibition [6] -0.6% | RAM network inhibition [7] 4.53%

O=C(CSc1nnc(-c2ccccc2)o1)Nc1ccccc1F
inactive: growth inhibition [1] -5.54% | growth inhibition [2] -2.1% | viability increase [3] -3.62% | viability [4] 37.7% | viability [5] 38% | inhibition [6] 2.13% | RAM network inhibition [7] 8.53%

Cc1ccc(-n2nnc3c(=O)n(Cc4ccccc4C)cnc32)cc1
inactive: growth inhibition [1] -4.99% | growth inhibition [2] -6.7% | viability increase [3] -0.53% | viability [4] 102% | viability [5] 100% | inhibition [6] 2.44% | RAM network inhibition [7] 4.84%

Cc1nnc(NC(=O)CSC2CCCCC2)s1
inactive: growth inhibition [1] 3.88% | growth inhibition [2] 17.7% | viability increase [3] -0.77% | viability [4] 105% | viability [5] 97.9% | inhibition [6] 1.1% | RAM network inhibition [7] 2.15%

Cc1ccc(NC(=O)CCNS(=O)(=O)c2cccc3nonc23)cc1
inactive: growth inhibition [1] -4.17% | growth inhibition [2] -8.23% | viability increase [3] -1.47% | viability [4] 105% | viability [5] 95.5% | inhibition [6] 0.755% | RAM network inhibition [7] 4.98%

CC(=O)Nc1c2c(nn1-c1cccc(Cl)c1)CS(=O)C2 (configuration not stated)
inactive: growth inhibition [1] 3.89% | growth inhibition [2] -5.49% | viability increase [3] -0.33% | viability [4] 94.1% | viability [5] 100% | inhibition [6] 1.38% | RAM network inhibition [7] 0.11%

CCOC(=O)N1CCN(C(=O)C2CCN(Cc3nc(-c4ccccc4C)oc3C)CC2)CC1
inactive: growth inhibition [1] -13.5% | growth inhibition [2] -31.5% | viability increase [3] -1.65% | viability [4] 85.3% | viability [5] 88% | inhibition [6] 0.75% | RAM network inhibition [7] 1.63%

O=C(NCC1CCCO1)C1CC(=O)N(c2ccc(F)c(Cl)c2)C1 (configuration not stated)
inactive: growth inhibition [1] -7.27% | growth inhibition [2] -1.83% | viability increase [3] -1.68% | viability [4] 86.7% | viability [5] 94.1% | inhibition [6] 1.5% | RAM network inhibition [7] 5.33%

C/C(=C\C(=O)c1ccc(C)cc1)Nc1cccc(O)c1
inactive: growth inhibition [1] 4.13% | growth inhibition [2] -2.96% | viability increase [3] -4.74% | viability [4] 99.2% | viability [5] 92.8% | inhibition [6] 2.13% | RAM network inhibition [7] -0.26%

O=C(c1ccc2nc(N3CCCCC3)sc2c1)N1CCN(Cc2ccc3c(c2)OCO3)CC1
inactive: growth inhibition [1] 2.12% | growth inhibition [2] 1.62% | viability increase [3] 1.03% | viability [4] 54.2% | viability [5] 60.2% | inhibition [6] 0.76% | RAM network inhibition [7] 1.12%

Cn1c(=O)c2c(nc(OCc3ccccc3)n2C)n(C)c1=O
inactive: growth inhibition [1] -2.8% | growth inhibition [2] -0.39% | viability increase [3] 3.09% | viability [4] 100% | viability [5] 98.3% | inhibition [6] -0.115% | RAM network inhibition [7] 0.26%

Fc1ccc(-n2[nH]nnc2=S)cc1N1CCCC1
inactive: growth inhibition [1] -3.75% | growth inhibition [2] 3.59% | viability increase [3] -1.28% | viability [4] 104% | viability [5] 99.6% | inhibition [6] -0.32% | RAM network inhibition [7] -2.49%

Cc1nc2ccc(S(=O)(=O)NC(C(=O)NCc3ccco3)C(C)C)cc2s1 (configuration not stated)
inactive: growth inhibition [1] -6.93% | growth inhibition [2] -0.665% | viability increase [3] -2.43% | viability [4] 101% | viability [5] 101% | inhibition [6] 0.895% | RAM network inhibition [7] -0.06%

[O-]/[N+](=C/c1cccnc1)c1ccc(Br)cc1
inactive: growth inhibition [1] -11.4% | growth inhibition [2] -4.11% | viability increase [3] -4.72% | viability [4] 93.8% | viability [5] 94% | inhibition [6] 2.69% | RAM network inhibition [7] 8.64%

COc1ccc(C2C(C(=O)N3CCOCC3)CCC(=O)N2c2cc(OC)c(OC)c(OC)c2)cc1 (configuration not stated)
inactive: growth inhibition [1] -10.2% | growth inhibition [2] -12.3% | viability increase [3] -0.09% | viability [4] 99.7% | viability [5] 102% | inhibition [6] 0.705% | RAM network inhibition [7] 1.3%

C=CCn1c2ccccc2c2nnc(SCN3C(=O)c4ccccc4C3=O)nc21
inactive: growth inhibition [1] 7.65% | viability increase [3] -4.7% | viability [4] 100% | viability [5] 93.7% | inhibition [6] 3.45% | RAM network inhibition [7] 4.65%
active: growth inhibition [2] 48.4%

O=C(NCCc1csc(-c2cccnc2)n1)c1cccs1
inactive: growth inhibition [1] 1.53% | growth inhibition [2] 4.78% | viability increase [3] -0.87% | viability [4] 103% | viability [5] 106% | inhibition [6] 1.27% | RAM network inhibition [7] 0.68%

COc1ccc(C(=O)NCC(c2cccnc2)N2CCN(c3ccccc3OC)CC2)cc1OC (configuration not stated)
inactive: growth inhibition [1] -7.95% | growth inhibition [2] -2.41% | viability increase [3] -3.05% | viability [4] 89.4% | viability [5] 91% | inhibition [6] 1.16% | RAM network inhibition [7] 2.21%

Cc1cc(C)c(C#N)c(Oc2ccc(O)cc2)n1
inactive: growth inhibition [1] -14.7% | growth inhibition [2] -10.3% | viability increase [3] -2.42% | viability [4] 98.7% | viability [5] 90.9% | inhibition [6] 2.56% | RAM network inhibition [7] 2.67%

O=C(O)Cc1ccc(NC(=O)C2CC=CCC2C(=O)O)cc1 (configuration not stated)
inactive: growth inhibition [1] -7.36% | growth inhibition [2] 1.55% | viability increase [3] 1.02% | viability [4] 102% | viability [5] 104% | inhibition [6] 3.26% | RAM network inhibition [7] 8.93%
